We go through 95 compounds from ChEMBL document CHEMBL4513216, “Probing the Open Global Health Chemical Diversity Library for Multistage-Active Starting Points for Next-Generation Antimalarials” (ACS Infect Dis, 2020).

This data set in a line: Toxicity liver stage against HepG2, at 10uM. Format: cell-based. Set-up: test concentration 10 uM, cell line HepG2-A16-CD81EGFP. Particulars: human, HepG2-A16-CD81EGFP cells; read-out: INHIBITION
The method in brief: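 Uninfected HepG2-A16-CD81EGFP cells, 3 × 10^3 per well, 1536-well, plated on prespotted compound at 10 μM final, parasite-free screening media added to match infected plates; puromycin 10 μM positive, DMSO 0.5% negative; run in parallel with 48 h PbLuc assay at 37 °C, 5% CO2; viability by CellTiter-Glo luminescence, normalized to controls.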
For `CCc1n[nH]c(C2CN(C(=O)c3ccc4c(c3)CCC4)CCO2)n1` (stereo not given), the cytotoxicity at 10 µM was -13.1%.
As for `CC(c1nncn1C)n1cc(-c2cc(CN3CCCC3)cs2)nn1` (stereo not given), the figure is 2.04%.
Turning to `Cc1cc(C(=O)NCCN2CCC(C)CC2)nn1C(C)(C)C`, the cytotoxicity at 10 µM was determined as 13.3%.
Under `O=S(=O)(C1CC1)N1CCC2(CCN(Cc3nccs3)CC2)CC1` stands 7.67%; under `Cc1nc(S(=O)(=O)CCn2cccn2)n(C2CCCC2)c1C`, -0.829%.
As for `CC1c2ncc(Cn3cccn3)n2CCN1c1ncccn1` (stereo not given), the figure is -108%; as for `COc1cccc(CN2CCC3(CC2)CCN(c2ncc(F)cn2)C3)c1`, 1.42%.
As for `CS(=O)(=O)N[C@@H]1COC[C@@H]2CN(Cc3ccoc3)C[C@@H]21`, the figure is -4.85%; as for `CCN(C)C[C@@H]1CN(S(=O)(=O)c2ccc(OC)cc2)C[C@@H]1CO`, 14.8%.
Take `CC(=O)Cc1c(C)nn(-c2cncc(N)c2)c1C`: the cytotoxicity at 10 µM is -4.05%.
On to `Cc1ccc(-c2noc(CN3CCOC(Cn4cccn4)C3)n2)cc1` (stereo not given), for which the cytotoxicity at 10 µM is -5.98%.
Turning to `O=C(O)c1ccnc(SCC(F)(F)F)c1`, the cytotoxicity at 10 µM is -17.6%.
In the case of `CCn1ncc2c1NC(=O)CC2c1cnc(-c2ccccn2)nc1` (stereo not given), the cytotoxicity at 10 µM was -7.76%.
For `FC(F)(F)Cn1cc(NCc2cscn2)cn1`, the cytotoxicity at 10 µM is -8.51%.
On to `COC(=O)c1cccc(C(=O)N2CCCC(n3cncn3)C2)c1` (stereo not given), for which the cytotoxicity at 10 µM was -6.48%.
Under `O=S(=O)(NCCNc1ccc(-n2cccn2)nn1)c1ccccc1` stands -8.55%; under `CS(=O)(=O)NC1CCN(Cc2ccc(OCc3ccccn3)cc2)CC1`, 1.63%; under `CC(NCc1ccnc(OC2CCC2)c1)c1cnn(C)c1` (stereo not given), 5.64%.
As for `COc1ccccc1CN1C[C@@H]2CN(Cc3cccnc3)CCO[C@@H]2C1`, the cytotoxicity at 10 µM is 12.3%.
As for `CCC(CNC(=O)OC)(OC)c1ccccc1` (stereo not given), the cytotoxicity at 10 µM came out at 1.37%.
Under `COc1ccc(CN(C)C(=O)Cc2c(C)nn(C)c2C)cc1F` stands 17%; under `CNc1nc(C2CCCCN2C(=O)COC)nc2c1CN(C)CC2` (stereo not given), -13.1%; under `CCNC(=O)N1CCCC(c2noc(CC)n2)C1` (stereo not given), -2.45%.
Take `COc1nsc2nc(C3CCCN3C(C)=O)ccc12` (stereo not given): the cytotoxicity at 10 µM was 6.78%.
Turning to `COCCCC(=O)N(CCC(=O)O)Cc1ccc(F)c(F)c1`, the cytotoxicity at 10 µM is 4.91%.
As for `CCOC(=O)N1CCNC(c2cccs2)C1` (stereo not given), the figure is -147%; as for `CC1COCCN1C(=O)c1ccc(=O)n(CCOc2ccccc2)n1` (stereo not given), -13.5%.
Consider `CC(C)(C)c1noc(CN2CCCC(CNS(N)(=O)=O)C2)n1` (stereo not given), for which the cytotoxicity at 10 µM was found to be 1.3%.
As to `CC(C)(C)Cc1nnc(NCc2cccc(C#N)c2)o1`, the cytotoxicity at 10 µM was -16.1%.
As for `Cc1ccc(NS(=O)(=O)c2cc3c(c(C(=O)O)c2)OCCO3)c(F)c1`, the figure is -9.36%; as for `CNC(=O)c1cccc(CNC(C)c2cc(C)ccc2OC(F)F)c1` (stereo not given), 20.2%; as for `CCCc1cncnc1N1CCC2(CCC(=O)N(CCOC)C2)CC1`, 1.86%.
Regarding `Cn1ccc(NCc2cc3cc(F)ccc3o2)n1`, the cytotoxicity at 10 µM was -12.4%.
As for `CC(C)n1c(C2CCCN(CC(=O)NC(N)=O)C2)nc2ccccc21` (stereo not given), the figure is -7.9%; as for `CCN(CC)S(=O)(=O)CC(=O)N1CCc2ccc(F)cc21`, -4.73%; as for `CC(C)(O)c1cn(C[C@H]2C[C@@H]3CCN2C[C@@H]3C(=O)N2CCOCC2)nn1`, 3.49%.
As for `OC1(CNCCc2nc3c(s2)CCCC3)CCNC1` (stereo not given), the cytotoxicity at 10 µM is 1.44%.
As for `COc1cc(C(=O)N2CC3(CCNCC3)c3cc(Cl)ccc32)ccn1`, the figure is 52.8%.
Take `Cn1cc(CN2CCc3ncn(C)c3C2COCc2cccnc2)cn1` (stereo not given): the cytotoxicity at 10 µM came to 6.86%.
For `O=C(C[S+]([O-])Cc1csc(C2CCCC2)n1)NC1CCCC1` (stereo not given), the cytotoxicity at 10 µM was -38.2%.
As for `COc1ccc(NC(=O)Cn2nc(C)c(C(C)=O)c2C)cc1`, the figure is -3.66%; as for `Cc1cc(C)cc(CN2C[C@H]3COC[C@H](N4CCN(C)CC4)[C@H]3C2)c1`, -93.7%.
Under `COc1cccc(CNc2c(C)cnc3c2c(=O)n(C)c(=O)n3C)c1` stands 21.1%; under `c1coc(CN2CCc3onc(Cn4cccc4)c3C2)c1`, 8.43%; under `CN(C)[C@@H]1CCN(C(=O)c2cccc(C#N)c2)[C@H]1Cc1cnn(C)c1`, -72.6%.
With `Cn1ncc2c1NC(=O)CC2c1c(F)cccc1Cl` (stereo not given), the cytotoxicity at 10 µM stood at 46.1%.
For `CC(C)Sc1nnnn1C1CCCC1`, the cytotoxicity at 10 µM was -8.61%.
`Cc1nc2c(c(=O)[nH]1)CCN(C(=O)c1cccc3nccnc13)C2`: the cytotoxicity at 10 µM is -16.8%.
Regarding `O=C(c1ccc(Br)o1)N1CCN(Cc2ccc(F)cc2)CC1`, the cytotoxicity at 10 µM worked out at 9.08%.
As for `Cc1cnn(CCNC(C)C(=O)NCCc2cccs2)c1` (stereo not given), the cytotoxicity at 10 µM was -9.38%.
In the case of `Cc1ccc(C(=O)N2CC[C@@H]3CN(C4CCOCC4)CCO[C@@H]3C2)o1`, the cytotoxicity at 10 µM was -121%.
As for `CC(C)CCN1CCN(C(=O)c2c[nH]nn2)CC1`, the figure is 1.64%; as for `O=C(NC[C@]1(O)CCN(Cc2ccccc2F)C[C@H]1O)c1c[nH]cn1`, 4.41%; as for `COC1(CNC(=O)NCCc2ccccc2)CCSC1` (stereo not given), -12.6%.
Under `O=C(NCC(c1ccccc1)N1CCOCC1)Nc1cn[nH]c1` (stereo not given) stands -15.8%; under `Cc1cnn(CCCNC(=O)CCC2CCCCN2C)c1` (stereo not given), -7.32%.
As for `Cn1ncc2c(=O)[nH]c(CN3CCCC3c3cccs3)nc21` (stereo not given), the figure is -4.43%; as for `CCSCCC(C)N(C)C(=O)c1cc(C)no1` (stereo not given), -9.99%; as for `Cc1cc(C2CCCN(CCCS(C)(=O)=O)C2)n[nH]1` (stereo not given), -13.2%.
On to `COc1cc(NC(=O)c2ccc(F)cc2Cl)c(C(=O)N(C)C)cc1OC`, for which the cytotoxicity at 10 µM was -11.1%.
Consider `Cc1cc(C)c2[nH]c(=O)c(CN3CCC(O)(CN(C)C)C3)cc2c1` (stereo not given), for which the cytotoxicity at 10 µM is -2.99%.
Under `Cc1ccc(CN2CC3(CCN(S(=O)(=O)c4ccccc4)C3)C2)o1` stands -2.3%.
Under `Cc1ccc(S(=O)(=O)NCc2[nH]ncc2Br)cc1F` stands 12.6%; under `O=C(c1ccnnc1)N1C[C@@H](OCC2CCCC2)[C@H]2OCCC[C@H]21`, -11.8%.
In the case of `CN(Cc1cccnc1)C[C@@H]1OC[C@H]2CN(C(=O)C3CC3)CC[C@H]21`, the cytotoxicity at 10 µM is -136%.
For the compound `COCCN1CCO[C@@H]2CN(C(=O)NCc3cccnc3)CC[C@@H]2C1`, the cytotoxicity at 10 µM turned out to be 6.65%.
Under `C1CC(CO[C@@H]2CC[C@H]3[C@H]2OCCN3CC2CCOCC2)CCO1` stands 13.7%; under `COc1ccc(C2CCCN2C(=O)Nc2ccc(OC)nc2)cc1` (stereo not given), 2.58%; under `CC(C)c1nccc(CN2CCCC(O)(CN(C)C)CC2)n1` (stereo not given), -2.01%.
Under `CCS(=O)(=O)N1CCC2(CCC(N3CCCC3)c3ccccc32)CC1` (stereo not given) stands 0.257%; under `CCN(CC)C(=O)c1cc(Br)cc(S(=O)(=O)N2CCOCC2)c1F`, -2.43%.
On to `Cn1ccnc1CN1CC2(CCN(Cc3ccncc3)C2)C1`, for which the cytotoxicity at 10 µM is -5.76%.
Regarding `COc1c(CNCCC(=O)Nc2cccc(C)n2)c(C)nn1C`, the cytotoxicity at 10 µM was 12.6%.
As for `Cc1cnn(C2CCCN(C(=O)c3cn(-c4ccccc4)nn3)C2)c1` (stereo not given), the figure is -22.1%; as for `CCN1CCN(C(=O)c2cc(C(F)(F)F)n[nH]2)[C@H]2CS(=O)(=O)C[C@H]21`, -3.77%; as for `CCc1nc2n(n1)CCCC2NC(=O)Nc1ccc(F)cc1C#N` (stereo not given), -0.802%.
As for `CN(C)c1ncc(-c2c(-c3ccccc3)ncn2C(CO)C(=O)O)cn1` (stereo not given), the cytotoxicity at 10 µM came to 0.471%.
For the compound `Cc1ncn(CCNC(=O)Nc2ccc(OC(F)(F)F)cc2)c(=O)c1C`, the cytotoxicity at 10 µM is -1.32%.
In the case of `CCC(NCc1ccccc1C)c1ccccc1OCC(=O)NC` (stereo not given), the cytotoxicity at 10 µM came to 16.9%.
As for `CC(C(=O)N1CCC(c2[nH]ncc2-c2ccccc2)CC1)n1cncn1` (stereo not given), the figure is -0.815%; as for `COc1ccc(NCc2c[nH]nc2-c2cccnc2)cc1`, -16.8%; as for `Cn1nnc2c1CCN(CC1CC1)C2COCC1CC1` (stereo not given), -110%.
As for `CCC(=O)N1CCC(c2nnc(Cn3cncn3)n2C2CC2)CC1`, the figure is -15.4%; as for `CS(=O)(=O)N1CCN(C(=O)c2cc(-c3ccc(Br)s3)n[nH]2)CC1`, -7.62%; as for `COc1ccccc1C1(CNc2nnc(C)c(C)c2C#N)CCOCC1`, 6.77%.
As for `Cc1nc2cc(=O)[nH]n2c(C)c1CC(=O)NC(C)C`, the figure is 11.3%; as for `Cc1nc(CNC(=O)c2cc(Cn3ccnc3C(C)C)[nH]n2)sc1C`, 2.99%.
Take `Cc1cc(CN(C)C(=O)NC2CCN(Cc3ccccc3)C2)no1` (stereo not given): the cytotoxicity at 10 µM is -0.421%.
Consider `O=C(O)c1cnc(N2CCC(O)CC2)nc1COc1ccc(F)cc1`, for which the cytotoxicity at 10 µM is -7.52%.
As to `CCn1ccnc1CN1CCN(C(C)C)CC1C` (stereo not given), the cytotoxicity at 10 µM was -6.58%.
`Cc1nc(N2C[C@H]3CC[C@@H](C2)N3)nc2cc(S(C)(=O)=O)ccc12`: the cytotoxicity at 10 µM was -7.71%.
As for `CCn1ccnc1CN1CCN(CC(=O)NC(=O)NC2CC2)CC1`, the figure is -3.3%.
Under `CCN1CCN(C2CCN(Cc3nc(CCOC)no3)CC2)C1=O` stands -9.44%; under `CC(=O)N(C)CC(=O)NCC1CCN(c2cc(Cl)ccc2C)C1` (stereo not given), -8.77%; under `CCCC(C(=O)NC1CCN(S(C)(=O)=O)CC1)c1ccccc1` (stereo not given), -1.38%.
